From the RNAGym collection of RNA variant scans (doi:10.1126/science.aae0568)
This sample holds only a part of the variants without activity.

B1: tRNA (parent)
chain: GUUCCGUUGGCGUAAUGGUAACGCGUCUCCCUCCUAAGGAGAAGACUGCGGGUUCGAGUCCCGUACGGAACG

Variants of: B1
Assay: yeast fitness relative to wild type (ratio to wild type); higher = fitter; tRNA-Arg(CCU), competitive growth, 37 C, YPD
Procedure, shortened: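 The tRNA-Arg(CCU) gene variants were made by chemical synthesis with a 3% per-site mutation rate at 69 sites and inserted at the native genomic locus of Saccharomyces cerevisiae. After pooling, the strains were competed in YPD at 37°C for 24 hours in six parallel replicates. Gene amplicons from the start population and each end population were read by 100-nucleotide paired-end sequencing, and Darwinian fitness relative to wild type was taken from genotype frequency changes. Genotypes needed ≥ 100 starting reads, and estimates < 0.5 were set to 0.5.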
For C5U U26A G68C, the yeast fitness was 0.663. C5G A21C A45G showed a yeast fitness of 0.512. C5U C24U A36G G41C showed a yeast fitness of at most 0.5. Variant A20G A69C has a yeast fitness of 0.916. In the case of C11U C27A C29A A37U A45U, the yeast fitness is reported as 0.54. C5U U16C C29A showed a yeast fitness of 0.522. A14C A42G G68C showed a yeast fitness of at most 0.5. For U2C A14G C29A C46G, the yeast fitness was at most 0.5. U3A C46A C66U gave a yeast fitness of 0.734. For A14C C27A C31A A70U, the yeast fitness was at most 0.5. For G9A G25A, the yeast fitness was 0.978. Variant C11U U19A U64C has a yeast fitness of 0.664. C11U U19G C27U G48A C61G gave a yeast fitness of at most 0.5. For U2G A20U G25C C49G A65C A70U, the yeast fitness was at most 0.5. G9A G17C C49G showed a yeast fitness of at most 0.5. A15U A20G A45U gave a yeast fitness of at most 0.5. Work on C31U C49U yielded a yeast fitness of 1.04. In the case of U26C U32C U47C G50A C61U U64A, the yeast fitness is reported as at most 0.5. A15G C46G showed a yeast fitness of 0.897. For A15G C27A C49U C55G, the yeast fitness was at most 0.5. For C31U A36C A45C C61G, the yeast fitness was at most 0.5. C5G U7A A20C C60U A69U gave a yeast fitness of 0.546. In the case of U19A C31U A42C A70G, the yeast fitness is reported as 0.912. With C46A A70C the yeast fitness was 1.02. U3C C22G G25A showed a yeast fitness of 1.02. With C61A G67A A69C the yeast fitness was 0.524. Variant C27G C46U A70G has a yeast fitness of 0.727. G23C C55G A69U showed a yeast fitness of at most 0.5. For C24G A42U A45C, the yeast fitness was at most 0.5. For A20G C22U C31G, the yeast fitness was 0.626. A15C U28C A43U showed a yeast fitness of at most 0.5. Work on G6A G12A C33G U54A U59A G67A yielded a yeast fitness of at most 0.5. C27U G38C A40U A45G G52A A65C gave a yeast fitness of at most 0.5. C5U C11U G25A A37G C46G G51C A57C C61U gave a yeast fitness of at most 0.5. U13A C29U A42U showed a yeast fitness of 0.568. Work on U7G C34A G44C G51A yielded a yeast fitness of at most 0.5. For C22U A43U C55G C61U, the yeast fitness was 0.659. Variant C4U U35A A36U C61U has a yeast fitness of at most 0.5. For C5G C49U C61G, the yeast fitness was 0.534. A15G G67A A69U showed a yeast fitness of 0.637. With U3C A15U C34U A43G G68A A69U the yeast fitness was at most 0.5. A21C U28A C55G A57U G67A showed a yeast fitness of at most 0.5. G17A U54A G56C gave a yeast fitness of 0.597. For A20C C33A A40C, the yeast fitness was 0.7. With C33U C49A G68C the yeast fitness was at most 0.5. C30G C33U C66U gave a yeast fitness of at most 0.5. U32C A43U A70U gave a yeast fitness of 0.735. Variant G6C A37C G51A U53C has a yeast fitness of at most 0.5. In the case of C27G C29U, the yeast fitness is reported as 0.578. Variant U26A A36G G56C has a yeast fitness of at most 0.5. In the case of U8A A36U, the yeast fitness is reported as 0.559. With C27U C33G A43G A57G C61U C62U the yeast fitness was 0.509. A42U C61A C62A G63A showed a yeast fitness of 0.748. Work on U13A A21C G38A A40U G50C C60G A70G yielded a yeast fitness of at most 0.5. G18A G25A C46U C55G A69C showed a yeast fitness of at most 0.5. C5A C33U C61U gave a yeast fitness of at most 0.5. Variant C11A G51A U59A has a yeast fitness of at most 0.5. Work on A15G A65C A69U yielded a yeast fitness of 0.705. G6A A20G C30U C55U showed a yeast fitness of at most 0.5. Work on C5U U16G G58C yielded a yeast fitness of 0.576. C11A C30U C49A gave a yeast fitness of at most 0.5. Work on A36G G48C yielded a yeast fitness of 0.905. Work on G6C U7G yielded a yeast fitness of 0.725. Work on C4G C11G C22U C46U yielded a yeast fitness of at most 0.5. With U16A G18C A20G C22U G58C C61A the yeast fitness was at most 0.5. Variant A21C A37G has a yeast fitness of 0.638. Variant G23C C49U G52C C60U C61G has a yeast fitness of at most 0.5. G6A G25C showed a yeast fitness of 0.866. In the case of A14U C30G C33A, the yeast fitness is reported as 0.529. With C24A C29U A37U C60A C66U the yeast fitness was at most 0.5. Variant C49G A57U C61G has a yeast fitness of 0.516. For A14G C29U A65G, the yeast fitness was 0.555. With G9A A14C G58A the yeast fitness was 0.546. Variant C49G C66G G67C has a yeast fitness of 0.569. G6C U19A A20U C22G U28C C34A G52A showed a yeast fitness of at most 0.5. In the case of U32C A42C G44A U53A, the yeast fitness is reported as at most 0.5. For C31U C33G A65C G68A A69U, the yeast fitness was at most 0.5. Work on C24U U26A U28G U54G C61U yielded a yeast fitness of at most 0.5. In the case of U13C U64C, the yeast fitness is reported as 1.04. Work on C24A A36U C61A yielded a yeast fitness of 0.509. With U32G A70C the yeast fitness was 0.787. Variant U13A A45C has a yeast fitness of 0.902. C31G G56A U59C A65C A70G showed a yeast fitness of at most 0.5. Variant C34G G51C U53C has a yeast fitness of 0.616. Work on U19A C46A A69U yielded a yeast fitness of 0.752. Work on A14G A42C A43U U59A C62G A65U yielded a yeast fitness of at most 0.5. G10C A14C A15C A43U showed a yeast fitness of at most 0.5. G23A G63A A65G showed a yeast fitness of 0.524. For A15U U53G A57C A69U, the yeast fitness was 0.625. A43C C49U C55G C61U gave a yeast fitness of 0.556. Work on G10C U28G C33G C49U A69U yielded a yeast fitness of at most 0.5. For C4G A14C U47C, the yeast fitness was at most 0.5. For G25C U32A C60A, the yeast fitness was at most 0.5. For C4U A45G A57C, the yeast fitness was 0.585. Variant C5G C11G C24U C62A has a yeast fitness of 0.584. G25A A40C C46U A69C gave a yeast fitness of 0.764. Variant A14C C22U C34U has a yeast fitness of 0.79. Work on U2A U64A A70U yielded a yeast fitness of 1.06. Variant A21U G41A A42C U54G has a yeast fitness of at most 0.5. In the case of G18C U19G C27U A43U, the yeast fitness is reported as at most 0.5. C5U A15C A21U gave a yeast fitness of at most 0.5. A21U A40U A70U showed a yeast fitness of 0.657. With G12C U13C A20C C29G the yeast fitness was at most 0.5. For C11U U64C A65G, the yeast fitness was 0.667. U2C C31U A57U gave a yeast fitness of 0.535. With A57G C61G C66U the yeast fitness was at most 0.5. In the case of C4U C11A G39A G51A, the yeast fitness is reported as at most 0.5. With C29U G50C U53C A57U C61G the yeast fitness was at most 0.5. With C30U C31U G41C the yeast fitness was 0.526. In the case of C5G C55U G67A, the yeast fitness is reported as 0.598. C4U A36G G44C C49U showed a yeast fitness of 0.631. Work on U13A A15U U16A A36U G44C G56A yielded a yeast fitness of at most 0.5. Work on U2C A15C C55G A57C C66A yielded a yeast fitness of at most 0.5. For C29U A65G, the yeast fitness was 0.934. With C4U C22U U35C G56A A70C the yeast fitness was at most 0.5. U32C A42U G58C gave a yeast fitness of 0.623. Work on G6A C11G U35A A37U U53A A65G yielded a yeast fitness of at most 0.5. Work on A36G C49U C66G yielded a yeast fitness of at most 0.5. U26C C29A showed a yeast fitness of 0.664. U13A C61U A70U showed a yeast fitness of 0.708. Variant C27U C30G A40C G44A G52A A70U has a yeast fitness of at most 0.5. C22U U35A C66U showed a yeast fitness of at most 0.5. Variant C4A U28A C30A C49G A70C has a yeast fitness of at most 0.5. With G6A C62U the yeast fitness was 0.921. For G6C G23C C24A, the yeast fitness was 0.585. With C5G U13C C24U C49U the yeast fitness was 0.526. C4U C46G C55U showed a yeast fitness of 0.576. Variant C5A U35C G44A G48C has a yeast fitness of at most 0.5. G12C C27U C33A A45C U54A C62U showed a yeast fitness of at most 0.5. For U8C U13C C27A, the yeast fitness was 0.574. Variant C29U U59A has a yeast fitness of 0.701. U2G U26A A43G G44C U53C showed a yeast fitness of at most 0.5. For U2A U47C, the yeast fitness was 1.08. In the case of A21U G39U A43C G63A, the yeast fitness is reported as at most 0.5. With C29G C66U the yeast fitness was 0.648. With G38A C62A A65U C66U the yeast fitness was at most 0.5. U8A U26G C29A C46U G58A showed a yeast fitness of at most 0.5. In the case of G23A C27U A65U, the yeast fitness is reported as 0.658. Variant A14G A15C U53G C60U has a yeast fitness of at most 0.5. For G23C U32C A45U, the yeast fitness was 0.605. With C4A G9A C24U C30U A36G A57G G58A G63A C66U the yeast fitness was at most 0.5. In the case of A14G C30A C34G C62U, the yeast fitness is reported as at most 0.5. Work on U47G C60U yielded a yeast fitness of 0.548. Variant U7G C29G C61U G68A has a yeast fitness of at most 0.5. C34G A65C showed a yeast fitness of 0.65. C61A U64C showed a yeast fitness of 0.801. With C4U C5G U28C the yeast fitness was 0.783. U13C G38C A40U C49A C66A showed a yeast fitness of at most 0.5. In the case of U26C G41A U47C C61G C62U, the yeast fitness is reported as at most 0.5. For G41C C55A A69C, the yeast fitness was 0.529. C11U A43C G48C U64C showed a yeast fitness of at most 0.5. In the case of A20G U28C, the yeast fitness is reported as 0.934. Work on G6A A14U C29A C49A yielded a yeast fitness of at most 0.5. For U3A A45U A69U, the yeast fitness was 0.788. C5U A21U C30G C33U C66A showed a yeast fitness of at most 0.5. C5U G25A A70C showed a yeast fitness of 0.796. Variant C11U G38C C62G has a yeast fitness of 0.542. With U13A G25C A45G A57G the yeast fitness was at most 0.5. C22A G58A C60U gave a yeast fitness of at most 0.5. With G10C C24G C27U C33U G50C G68A the yeast fitness was at most 0.5. Work on G18C U26A A45G C62G yielded a yeast fitness of 0.556. With A15G C27U C34U A57U C62A the yeast fitness was 0.563. For U2A U32C U53C, the yeast fitness was at most 0.5. C5A C30U U59C C62A showed a yeast fitness of at most 0.5. Work on U16C A20G G52A yielded a yeast fitness of at most 0.5. C5G G44C showed a yeast fitness of 0.688. For U7A C31A G39C G56C, the yeast fitness was at most 0.5.
